S1P3 ag: activates the human S1P3 receptor | Q99500 | 60,000 compounds, 0.1% hits | activation, % at 4.5 µM | S1P3 NFAT-BLA reporter cells, agonism, FRET ratio; relative to 1 µM S1P, basal subtracted;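 active = activation above the screen-wide mean plus 3 SD, cut at about 4.5% in these data, passing the limit was not always enough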
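Measure – % activation relative to 1 µM S1P (100%), per plate · System – stable CHO line with human S1P3, Gα16, NFAT-BLA reporter · Timing – cells plated overnight, compound 4 h 37 °C, substrate 2 h RT · Technique – fluorescent BLA substrate, ex 405 nm, em 460/535 nm ratio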
M1 ag: M1 muscarinic receptor agonism. CHO-M1 cells, Fluo-4 calcium fluorescence, agonist mode; active compounds read high. B-score at 10 µM. 64,000 compounds, 3% hits. AID 626;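 active = fluorescence rise, raw or as B-score row- and column-corrected plate score, outside the 99.7% band of its plate's samples, either direction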
S1P1 ag pot: S1P1 (human) agonism or agonism potentiation; P21453; AID 449; S1P1 CRE-bla cells, forskolin, beta-lactamase FRET, potentiator mode; S1P1 agonist co-added at EC20, 2 nM; 100% = saturating reference agonist, 0% = basal; 56,000 compounds, 0.57% hits; activation, % at 9.5 µM;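 active = activation above a cutoff set at the mean activation of all tested compounds plus 3 SD, cut at about 54% in these data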;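 also: forskolin at 4 µM as EC80 and the EC20 agonist is SEW2871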
M1 antag: antagonists of rat M1 muscarinic receptor. CHO-M1 cells, Fluo-4 calcium, ACh EC80 antagonist mode; active compounds read low. AID 628. 64,000 compounds, 3.4% hits. B-score at 10 µM. P08482;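 active = calcium fluorescence response, raw or row-and-column corrected B-score, differing from the plate sample mean either way at a set confidence level, mostly lower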
Target sequence (P08482 whole entry, looked up): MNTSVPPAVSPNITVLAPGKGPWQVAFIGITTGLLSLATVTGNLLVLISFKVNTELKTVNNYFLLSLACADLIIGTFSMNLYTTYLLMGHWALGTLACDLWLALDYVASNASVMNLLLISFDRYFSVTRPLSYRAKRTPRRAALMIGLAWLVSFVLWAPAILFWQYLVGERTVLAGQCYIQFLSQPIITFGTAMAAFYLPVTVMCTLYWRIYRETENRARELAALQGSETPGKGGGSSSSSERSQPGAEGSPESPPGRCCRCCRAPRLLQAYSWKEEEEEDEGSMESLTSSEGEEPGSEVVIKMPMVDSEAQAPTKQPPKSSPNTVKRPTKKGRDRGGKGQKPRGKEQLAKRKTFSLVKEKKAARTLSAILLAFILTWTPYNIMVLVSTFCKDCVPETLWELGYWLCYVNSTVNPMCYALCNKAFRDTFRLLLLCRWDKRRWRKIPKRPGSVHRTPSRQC
D1 mod: D1 dopamine receptor (human) allosteric modulation; P21728; HEK293 D1, CRE-luciferase, dopamine EC30 potentiation; actives deviate in either direction; B-score at 10 µM; 58,000 compounds, 5.9% hits;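 active = luminescence count or its row- and column-corrected plate score outside the 99.7% band of the plate's sample wells, on either side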
D1 PAM confirm: confirmation of human D1 dopamine receptor allosteric modulators. shares compounds with D1 mod. 2,200 compounds, 88% hits. luminescence at 10 µM. AID 642. HEK293 D1 CRE-luciferase, dopamine EC30 potentiation; active compounds read high;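 active = luminescence in either of two replicates above the same-plate mean plus 3 SD of the low-dose dopamine control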
D1 ag no DA: activates D1 CRE-luciferase signal without dopamine present | AID 646 | HEK293 D1 CRE-luciferase, luminescence, no dopamine; active compounds read high | 1,900 compounds, 0.8% hits | shares compounds with D1 mod | luminescence at 10 µM; in the data active = luminescence above about 3900
Isoprot counter: counter-screen for D1 modulators: isoproterenol response in HEK293 cells; shares compounds with D1 mod; HEK293 D1 CRE-luciferase, isoproterenol EC30 counter-screen; calls only at 10 µM; 2,200 compounds, 63% hits; AID 647;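 active = luminescence in either replicate above plate mean of wells with a partly effective reference agonist dose plus 3 SD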;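 also: isoproterenol raises cAMP through native beta-adrenoceptor Gs so signal bypasses D1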
Hits are given with their value; i = inactive; nt = not tested or not shown; + = active, no number. An excerpt weighted towards active compounds, which were near 11% of everything screened.

SMILES	S1P3 ag	M1 ag	S1P1 ag pot	M1 antag	D1 mod	D1 PAM confirm	D1 ag no DA	Isoprot counter
Nc1nc2n(n1)C(c1ccco1)CC(c1ccccc1)N2 (stereo not given)	i	i	i	i	14	20620	i	+
COc1ccc(S(=O)(=O)Nc2c(C)ccc3nsnc23)cc1OC	i	i	i	i	i	nt	nt	nt
CS(=O)(=O)N(CCc1ccccc1)CC(=O)NCc1ccccn1	i	i	i	i	i	nt	nt	nt
COC(=O)C(C)Sc1nc2c(cnn2-c2ccc(C)cc2)c(=O)[nH]1 (stereo not given)	i	i	i	i	i	nt	nt	nt
CCSc1cnc(-c2ccccc2)n1CC	nt	i	nt	i	4.5	8832	i	i
CCOC(=O)N1CCN(C(=O)Nc2ccc3nc(C)c(C)nc3c2)CC1	i	i	i	i	i	nt	nt	nt
c1ccc(-c2nnc3sc(-c4ccncc4)nn23)cc1	i	i	i	i	i	nt	nt	nt
CCOC(=O)c1c(C)c(C(=O)N2CCCCCC2)c(C)n1CC	i	i	i	i	i	nt	nt	nt
COc1cccc(Nc2nc(N)nc(C(F)(F)F)n2)c1	i	i	i	i	11	14320	i	+
O=C(CCc1ccc(CCC(=O)c2cccs2)s1)c1cccs1	i	i	i	i	3.38	11800	i	i
CCS(=O)(=O)c1nc2ccccc2n1Cc1ccccc1Cl	i	i	i	i	16.4	16608	i	+
CCOC(=O)c1c(N)sc2c1CCCC2	i	i	i	i	5.18	15712	i	+
CCN(CCCNC(=O)CCNC(=O)Cn1cnc2ccccc2c1=O)c1ccccc1	i	i	i	i	i	nt	nt	nt
C=CCNc1nc(Nc2ccc(OC)cc2OC)nc(OCC)n1	i	i	i	i	3.8	10064	i	+
CCC1(C)Cc2c(c(=O)n(-c3ccccc3)c3ncnc(N)c23)CO1 (stereo not given)	i	i	i	i	5.5	10848	nt	i
O=C(NCc1ccco1)c1cnn2c(C(F)F)cc(-c3ccccc3)nc12	i	i	nt	i	5.22	7604	i	+
COc1ccc(C(c2nnnn2Cc2cccs2)N2CCN(c3ccc(F)cc3)CC2)cc1OC (stereo not given)	i	i	i	i	i	nt	nt	nt
O=C(CSc1nnc2scc(-c3ccc(Cl)cc3)n12)NCc1ccc2c(c1)OCO2	i	i	nt	i	6.29	13884	i	+
Cc1cc2ncn(/N=C/c3cc(Br)ccc3O)c2cc1C	i	i	i	i	i	nt	nt	nt
CCOC(=O)c1sc(-c2ccccc2)cc1N	i	i	i	i	6.1	12680	i	i
CCOc1ccc(S(=O)(=O)N(C)C)cc1-c1nc2c(C(C)(C)C)nn(C)c2c(=O)[nH]1	i	i	i	i	i	nt	nt	nt
N#Cc1c2n(c3c(=O)n(Cc4ccc(Cl)cc4)cnc13)CCCC2	i	i	nt	i	2.6	10052	i	+
O=C(Oc1cccc(N2C(=O)CCC2=O)c1)C1CC(=O)N(c2ccc(F)cc2)C1 (stereo not given)	i	i	i	i	i	nt	nt	nt
O=C1CC(NCc2ccncc2)C(=O)N1c1ccc(Cl)cc1 (stereo not given)	i	i	i	i	i	nt	nt	nt
O=C(Nc1cc(C(F)(F)F)ccc1N1CCOCC1)c1ccc2ccccc2n1	i	i	i	i	i	nt	nt	nt
SMILES	S1P3 ag	M1 ag	S1P1 ag pot	M1 antag	D1 mod	D1 PAM confirm	D1 ag no DA	Isoprot counter
Cc1ccc(-n2c(=O)cc(N3CC(C)CC(C)C3)[nH]c2=O)cc1 (stereo not given)	nt	i	nt	i	3.58	3236	i	i
CCOC(=O)c1cc(C)n(CCc2ccccc2)c1C	i	i	nt	i	i	nt	nt	nt
CC(C)(O)c1cn(-c2nonc2N)nn1	i	i	i	i	i	nt	nt	nt
CCOc1cc(N2CCOCC2)c(OCC)cc1NC(=O)Cc1cn2ccsc2n1	i	i	i	i	i	nt	nt	nt
COc1cc2c(cc1OC)C(C)N(C(=O)CCN1C(=O)C3C4C=CC(C4)C3C1=O)CC2 (stereo not given)	i	i	i	i	i	nt	nt	nt
CCOc1ccc(C2Oc3nc(SC)nnc3-c3ccccc3N2C(C)=O)cc1OC (stereo not given)	i	i	i	i	8.36	11344	i	i
c1ccc(-c2ccc(OCCCn3cncn3)cc2)cc1	i	i	i	i	nt	nt	nt	nt
O=C(NCc1ccc2c(c1)OCO2)C1CCC(CNc2c(N3CCCC3)c(=O)c2=O)CC1 (stereo not given)	i	i	i	i	2.3	i	i	i
CCN1CCc2c(C#N)c(N3CCCCC3)nc(NCc3ccccc3)c2C1	i	i	i	i	i	nt	nt	nt
CCOc1ccccc1NC(=O)Cn1nnc(-c2ccc(OCC)c(OCC)c2)n1	i	i	i	i	29.2	19636	i	+
CCc1ccc(N(CC(=O)NC)S(C)(=O)=O)cc1	i	i	i	i	i	nt	nt	nt
COc1ccc(OC)c(NC(=O)CN(c2ccc(OC)c(Cl)c2)S(C)(=O)=O)c1	i	i	i	i	4.01	16872	i	+
Nc1nc(CSCc2ccccc2)nc(N2CCOCC2)n1	i	i	i	i	4.3	12172	i	+
CCOc1ccc2nc(NCCNC(=O)Nc3ccccc3)c(C#N)cc2c1	i	i	i	i	i	nt	nt	nt
CCOc1ccccc1NC(=O)CSc1nnc(-c2ccccc2Cl)n1Cc1ccco1	i	i	i	i	i	nt	nt	nt
Cc1[nH]nc2c1-c1nc3ccccc3nc1C(C)(C)C2	i	i	i	i	i	nt	nt	nt
COc1ccc(C2CC(=O)c3cnc(NC(=O)c4ccccc4)nc3C2)cc1OC (stereo not given)	i	i	i	i	4.57	9012	i	+
CCCN1CCN(CCCNC(=O)Cn2nc(-c3ccc(Cl)cc3)ccc2=O)CC1	i	i	i	i	i	nt	nt	nt
CC1(C)CC(=O)C=C(NCC2CCCO2)C1 (stereo not given)	i	i	i	i	nt	nt	nt	nt
CCSc1nc(N2CCOCC2)c2ccccc2n1	i	i	i	i	10.4	15840	nt	+
COC(=O)c1c(NC(=O)Cc2cccs2)sc2c1CCC(C)C2 (stereo not given)	i	i	i	i	4.9	8816	i	i
CCOC(=O)C1CCN(C(=O)C2CC(=O)N(c3ccc(C)cc3)C2)CC1 (stereo not given)	i	i	i	i	i	nt	nt	nt
Cc1nn(-c2ccccn2)c(C)c1Oc1ccccc1O	i	i	i	i	3.81	i	i	i
C=CCOc1ccc(/C(CC)=N/O)c(OC)c1	i	i	i	i	3.4	8264	i	i
O=C(NC(C(=O)c1ccccc1)N1CCCCC1)c1ccccc1 (stereo not given)	i	i	i	i	i	nt	nt	nt
Nc1nc2n(n1)C(c1ccccc1)CC(c1ccc(F)cc1)N2 (stereo not given)	i	i	i	i	6	11012	i	i
COc1ccc(-c2cc(OC)c3c(C)oc(C)c3c(=O)c2)cc1OC	i	i	i	i	3.8	12580	i	+

Compound activity as filed in PubChem BioAssay.
